Converted amounts (≈) assume the structure as drawn. Some results are limits rather than exact numbers.

The test system of one assay is Bel-7402. Briefly: Cytotoxicity against human Bel7402 cells by MTT assay. Format: functional, cell-based. In a few lines:
(§1)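 Human tumour lines (A549 lung adenocarcinoma, BGC-823 stomach cancer, Bel 7402 hepatoma, HCT-8 colon cancer, HeLa) were exposed to the compounds and viability was read by MTT. Potency was expressed as IC50 in μg/mL.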
As usually defined, the IC50 is the concentration that inhibits the measured activity by half. High values mean weaker potency, low ones greater potency. `Cc1cc2c(cc1O)C[C@]1(CC[C@@H]3C[C@@]31C)O2` registered an IC50 greater than 10 µg/mL.
The compound `Cc1ccc([C@]2(C)CC[C@@H]3C[C@@]32C)cc1O` registered an IC50 greater than 10 µg/mL.
As to `Cc1ccc([C@]2(C)CC[C@H](C(C)(C)O)O2)cc1`, the IC50 is greater than 10 µg/mL.
Compound `Cc1cc2c(cc1Br)[C@]1(C)CC[C@H](C)[C@]1(C)O2` [APLYSIN] came in with an IC50 greater than 10 µg/mL.
On to `C=C1[C@](C)(O)CC[C@@]1(C)c1ccc(C)c(O)c1`, for which the IC50 was greater than 10 µg/mL.
Compound `CC1(C)[C@]23C[C@H](Br)[C@@](C)(Cl)C[C@@H]2O[C@]1(Br)[C@H](O)[C@H]1O[C@]13C` [JOHNSTONOL] gave an IC50 greater than 10 µg/mL.
Same read-out and setting: to `C=C1[C@](C)(O)CC[C@@]1(C)c1ccc(C)cc1O` belongs greater than 10 µg/mL.
For the compound `Cc1cc(O)c([C@]2(C)CC[C@@H]3C[C@@]32C)cc1-c1cc([C@]2(C)CC[C@@H]3C[C@@]32C)c(O)cc1C` [LAUREBIPHENYL], the IC50 came out at 1.91 µg/mL (≈ 4.44 µM).
`C=C1[C@](C)(O)CC[C@@]1(C)c1ccc(C)cc1`: the IC50 is greater than 10 µg/mL.
The compound `Cc1ccc(C(C)(O)C/C=C/C(C)(C)O)cc1` (stereo not given) had an IC50 greater than 10 µg/mL.
`C=C1[C@]2(C)CC[C@@]1(C)c1cc(Br)c(C)cc1O2` returned an IC50 greater than 10 µg/mL.
In turn, `Cc1cc2c(cc1Br)[C@]1(C)CC[C@H](C)[C@]1(CO)O2` [APLYSINOL] yielded an IC50 greater than 10 µg/mL.
Regarding `CC(C)=CCCC(C)(O)c1ccc(C)cc1` (stereo not given) [GOSSONOROL], the IC50 is greater than 10 µg/mL.
The compound `Cc1ccc([C@]2(C)CC[C@@H](C(C)(C)O)O2)cc1` displayed an IC50 greater than 10 µg/mL.

The next assay concerns A549. Briefly: Cytotoxicity against human A549 cells by MTT assay. Type of assay: functional, cell-based. In short, it runs like this: as §1
(In general: Formazan colour is commonly taken as a measure of viable cells.)
Take `Cc1cc2c(cc1O)C[C@]1(CC[C@@H]3C[C@@]31C)O2`: the IC50 was greater than 10 µg/mL.
For the compound `Cc1ccc([C@]2(C)CC[C@@H]3C[C@@]32C)cc1O`, the IC50 is greater than 10 µg/mL.
For `Cc1ccc([C@]2(C)CC[C@H](C(C)(C)O)O2)cc1`, the IC50 is greater than 10 µg/mL.
The same measure, in the same setting: the figure for `Cc1cc2c(cc1Br)[C@]1(C)CC[C@H](C)[C@]1(C)O2` [APLYSIN] is greater than 10 µg/mL.
For `C=C1[C@](C)(O)CC[C@@]1(C)c1ccc(C)c(O)c1`, the IC50 is greater than 10 µg/mL.
In turn, `CC1(C)[C@]23C[C@H](Br)[C@@](C)(Cl)C[C@@H]2O[C@]1(Br)[C@H](O)[C@H]1O[C@]13C` [JOHNSTONOL] gave an IC50 greater than 10 µg/mL.
For `C=C1[C@](C)(O)CC[C@@]1(C)c1ccc(C)cc1O`, the IC50 was greater than 10 µg/mL.
`Cc1cc(O)c([C@]2(C)CC[C@@H]3C[C@@]32C)cc1-c1cc([C@]2(C)CC[C@@H]3C[C@@]32C)c(O)cc1C` [LAUREBIPHENYL] registered an IC50 of 1.68 µg/mL (≈ 3.9 µM).
`C=C1[C@](C)(O)CC[C@@]1(C)c1ccc(C)cc1` registered an IC50 greater than 10 µg/mL.
`Cc1ccc(C(C)(O)C/C=C/C(C)(C)O)cc1` (stereo not given): the IC50 is greater than 10 µg/mL.
Regarding `C=C1[C@]2(C)CC[C@@]1(C)c1cc(Br)c(C)cc1O2`, the IC50 is greater than 10 µg/mL.
Turning to `Cc1cc2c(cc1Br)[C@]1(C)CC[C@H](C)[C@]1(CO)O2` [APLYSINOL], the IC50 is greater than 10 µg/mL.
As to `CC(C)=CCCC(C)(O)c1ccc(C)cc1` (stereo not given) [GOSSONOROL], the IC50 is greater than 10 µg/mL.
For `Cc1ccc([C@]2(C)CC[C@@H](C(C)(C)O)O2)cc1`, the IC50 was greater than 10 µg/mL.

The next assay has as its system HCT-8. Briefly: Cytotoxicity against human HCT8 cells by MTT assay. Type of assay: functional, cell-based. In short, it runs like this: as §1
Compound `Cc1cc2c(cc1O)C[C@]1(CC[C@@H]3C[C@@]31C)O2` displayed an IC50 greater than 10 µg/mL.
`Cc1ccc([C@]2(C)CC[C@@H]3C[C@@]32C)cc1O` had an IC50 greater than 10 µg/mL.
`Cc1ccc([C@]2(C)CC[C@H](C(C)(C)O)O2)cc1` showed an IC50 greater than 10 µg/mL.
With `Cc1cc2c(cc1Br)[C@]1(C)CC[C@H](C)[C@]1(C)O2` [APLYSIN], the IC50 is greater than 10 µg/mL.
Consider `C=C1[C@](C)(O)CC[C@@]1(C)c1ccc(C)c(O)c1`, for which the IC50 was greater than 10 µg/mL.
In the case of `CC1(C)[C@]23C[C@H](Br)[C@@](C)(Cl)C[C@@H]2O[C@]1(Br)[C@H](O)[C@H]1O[C@]13C` [JOHNSTONOL], the half-maximal inhibitory concentration (IC50) is greater than 10 µg/mL.
Consider `C=C1[C@](C)(O)CC[C@@]1(C)c1ccc(C)cc1O`, for which the half-inhibitory concentration (IC50) was greater than 10 µg/mL.
Same read-out and setting: to `Cc1cc(O)c([C@]2(C)CC[C@@H]3C[C@@]32C)cc1-c1cc([C@]2(C)CC[C@@H]3C[C@@]32C)c(O)cc1C` [LAUREBIPHENYL] belongs 1.77 µg/mL (≈ 4.11 µM); to `C=C1[C@](C)(O)CC[C@@]1(C)c1ccc(C)cc1`, greater than 10 µg/mL; to `Cc1ccc(C(C)(O)C/C=C/C(C)(C)O)cc1` (stereo not given), greater than 10 µg/mL.
Take `C=C1[C@]2(C)CC[C@@]1(C)c1cc(Br)c(C)cc1O2`: the half-inhibitory concentration (IC50) was greater than 10 µg/mL.
As to `Cc1cc2c(cc1Br)[C@]1(C)CC[C@H](C)[C@]1(CO)O2` [APLYSINOL], the IC50 is greater than 10 µg/mL.
The compound `CC(C)=CCCC(C)(O)c1ccc(C)cc1` (stereo not given) [GOSSONOROL] returned an IC50 greater than 10 µg/mL.
`Cc1ccc([C@]2(C)CC[C@@H](C(C)(C)O)O2)cc1` gave an IC50 greater than 10 µg/mL.

The next assay concerns BGC-823. As to the kind of experiment: Cytotoxicity against human BGC823 cells by MTT assay. Type of assay: functional, cell-based. In a few lines: as §1
Turning to `Cc1cc2c(cc1O)C[C@]1(CC[C@@H]3C[C@@]31C)O2`, the IC50 was greater than 10 µg/mL.
Take `Cc1ccc([C@]2(C)CC[C@@H]3C[C@@]32C)cc1O`: the IC50 is greater than 10 µg/mL.
`Cc1ccc([C@]2(C)CC[C@H](C(C)(C)O)O2)cc1` showed an IC50 greater than 10 µg/mL.
`Cc1cc2c(cc1Br)[C@]1(C)CC[C@H](C)[C@]1(C)O2` [APLYSIN] displayed a 50% inhibitory concentration (IC50) greater than 10 µg/mL.
In turn, `C=C1[C@](C)(O)CC[C@@]1(C)c1ccc(C)c(O)c1` showed an IC50 greater than 10 µg/mL.
Same read-out and setting: the figure for `CC1(C)[C@]23C[C@H](Br)[C@@](C)(Cl)C[C@@H]2O[C@]1(Br)[C@H](O)[C@H]1O[C@]13C` [JOHNSTONOL] is greater than 10 µg/mL; for `C=C1[C@](C)(O)CC[C@@]1(C)c1ccc(C)cc1O` it is greater than 10 µg/mL.
On to `Cc1cc(O)c([C@]2(C)CC[C@@H]3C[C@@]32C)cc1-c1cc([C@]2(C)CC[C@@H]3C[C@@]32C)c(O)cc1C` [LAUREBIPHENYL], for which the IC50 is 1.22 µg/mL (≈ 2.83 µM).
As to `C=C1[C@](C)(O)CC[C@@]1(C)c1ccc(C)cc1`, the IC50 is greater than 10 µg/mL.
Consider `Cc1ccc(C(C)(O)C/C=C/C(C)(C)O)cc1` (stereo not given), for which the IC50 is greater than 10 µg/mL.
As for `C=C1[C@]2(C)CC[C@@]1(C)c1cc(Br)c(C)cc1O2`, the IC50 is greater than 10 µg/mL.
The same measure, in the same setting: the figure for `Cc1cc2c(cc1Br)[C@]1(C)CC[C@H](C)[C@]1(CO)O2` [APLYSINOL] is greater than 10 µg/mL; for `CC(C)=CCCC(C)(O)c1ccc(C)cc1` (stereo not given) [GOSSONOROL] it is greater than 10 µg/mL.
On the same count and under the same terms, the figure for `Cc1ccc([C@]2(C)CC[C@@H](C(C)(C)O)O2)cc1` is greater than 10 µg/mL.

The subject of another assay is HeLa. As to the kind of experiment: Cytotoxicity against human HeLa cells by MTT assay. Type of assay: functional, cell-based. In a few lines:
as §1
Take `Cc1cc2c(cc1O)C[C@]1(CC[C@@H]3C[C@@]31C)O2`: the IC50 was greater than 10 µg/mL.
As for `Cc1ccc([C@]2(C)CC[C@@H]3C[C@@]32C)cc1O`, the IC50 was greater than 10 µg/mL.
For the compound `Cc1ccc([C@]2(C)CC[C@H](C(C)(C)O)O2)cc1`, the 50% inhibitory concentration (IC50) was greater than 10 µg/mL.
Take `Cc1cc2c(cc1Br)[C@]1(C)CC[C@H](C)[C@]1(C)O2` [APLYSIN]: the concentration for half-maximal inhibition (IC50) is greater than 10 µg/mL.
Same read-out and setting: to `C=C1[C@](C)(O)CC[C@@]1(C)c1ccc(C)c(O)c1` belongs greater than 10 µg/mL.
Still for that read-out and setting: to `CC1(C)[C@]23C[C@H](Br)[C@@](C)(Cl)C[C@@H]2O[C@]1(Br)[C@H](O)[C@H]1O[C@]13C` [JOHNSTONOL] belongs greater than 10 µg/mL; to `C=C1[C@](C)(O)CC[C@@]1(C)c1ccc(C)cc1O`, greater than 10 µg/mL.
For `Cc1cc(O)c([C@]2(C)CC[C@@H]3C[C@@]32C)cc1-c1cc([C@]2(C)CC[C@@H]3C[C@@]32C)c(O)cc1C` [LAUREBIPHENYL], it took 1.61 µg/mL (≈ 3.74 µM) to reach half-maximal inhibition (IC50).
Take `C=C1[C@](C)(O)CC[C@@]1(C)c1ccc(C)cc1`: the IC50 is greater than 10 µg/mL.
As to `Cc1ccc(C(C)(O)C/C=C/C(C)(C)O)cc1` (stereo not given), the IC50 is greater than 10 µg/mL.
In the case of `C=C1[C@]2(C)CC[C@@]1(C)c1cc(Br)c(C)cc1O2`, the concentration for half-maximal inhibition (IC50) was greater than 10 µg/mL.
Still for that read-out and setting: to `Cc1cc2c(cc1Br)[C@]1(C)CC[C@H](C)[C@]1(CO)O2` [APLYSINOL] belongs greater than 10 µg/mL.
As for `CC(C)=CCCC(C)(O)c1ccc(C)cc1` (stereo not given) [GOSSONOROL], the IC50 is greater than 10 µg/mL.
`Cc1ccc([C@]2(C)CC[C@@H](C(C)(C)O)O2)cc1`: the IC50 was greater than 10 µg/mL.

For the origin of these results see ChEMBL document CHEMBL1158789, “Sesquiterpenes from the red alga Laurencia tristicha” (J Nat Prod, 2005).
